These results are taken from ChEMBL document CHEMBL3774319, “Novel indole sulfides as potent HIV-1 NNRTIs” (Bioorg Med Chem Lett, 2016).

The test system of data set [1] is Human immunodeficiency virus 1. The data set can be described thus: Antiretroviral activity against HIV-1 infected in HEK293T cells assessed as inhibition of viral replication by single-cycle assay. As to conditions: Human immunodeficiency virus 1, HEK-293T. In kind it is functional, organism-based. An outline of the steps:
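In vitro single-cycle, non-replicative phenotypic anti-HIV-1 assay; IC50 values derived from it.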

A short description of data set [2]: Cytotoxicity against HEK293T cells by MTT assay. The settings on record: human. In kind it is cell-based, HEK-293T. An outline of the steps:
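HEK293T cells read out with a tetrazolium-based colorimetric assay to give toxicity values.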
(In general: Formazan colour is commonly taken as a measure of viable cells.)

The nature of data set [3]: Stability in ethanol solution containing sulfuric acid assessed as compound degradation at 0.10 mmol measured within 2 hrs by HPLC method. In kind it is physicochemical.

Take `CCOC(=O)c1[nH]c2ccc(Cl)cc2c1N(CC)c1ccccc1`: the IC50 in data set [1] is 1.2 µM. The molecule also yielded a CC50 in data set [2] of 22.8 µM.

As to `CCOC(=O)c1[nH]c2ccc(Cl)cc2c1C(SC)c1cccc(Cl)c1` (racemic), the IC50 in data set [1] was determined as 0.042 µM. For the same molecule, in data set [2], the CC50 came to 28.6 µM.

Take `CCOC(=O)c1[nH]c2ccc(Cl)cc2c1C(OC)c1cccc(C)c1` (racemic): the half-inhibitory concentration (IC50) in data set [1] was found to be 0.02 µM. Besides, in data set [3], the Stability entry is “Unstable”. In addition, in data set [2], it took 27.4 µM to reach half-maximal cytotoxicity (CC50).

For the molecule `CCOC(=O)c1[nH]c2ccc(Cl)cc2c1C(OC)c1cccc(Br)c1` (racemic), the IC50 in data set [1] amounted to 0.02 µM. In addition, the CC50 in data set [2] amounted to 26.4 µM.

For `CSC(c1ccccc1)c1c[nH]c2ccc(Cl)cc12` (racemic), in data set [1], the IC50 was determined as 9.95 µM. In data set [2], the midpoint of cytotoxicity, the CC50, lay at 52.7 µM.

In the case of `CCOC(=O)c1[nH]c2ccc(Cl)cc2c1C(SC)c1cccc(C)c1` (racemic), the IC50 in data set [1] stood at 0.038 µM. In addition, in data set [3], the Stability entry is listed as “Stable”. This molecule also yielded a CC50 in data set [2] of 29.6 µM.

In the case of `CCOC(=O)c1[nH]c2ccc(Cl)cc2c1C(SC)c1ccccc1` (racemic), the IC50 in data set [1] is 0.039 µM. The midpoint of cytotoxicity in data set [2], the CC50, lay at 26.1 µM.

In the case of `CCOC(=O)c1[nH]c2ccc(Cl)cc2c1C(SC)c1cc(C)cc(C)c1` (racemic), in data set [1], the IC50 came to 0.06 µM. Besides, the midpoint of cytotoxicity in data set [2], the CC50, lay at 32 µM.

With `CCOC(=O)c1[nH]c2ccc(Cl)cc2c1C(OC)c1cccc(Cl)c1` (racemic), in data set [1], the IC50 was 0.033 µM. In addition, the CC50 in data set [2] worked out at 26.8 µM.

Usually IC50 stands for the midpoint of a concentration-inhibition curve. The term CC50 denotes the concentration that lowers cell viability or growth by half. A higher CC50 goes with lower toxicity to the cells.
